Assay results: ChEMBL document CHEMBL3243970, “Synthesis and biological activity of some derivatives of thiochroman-4-one and tetrahydrothiapyran-4-one” (1977)
Calls of active or inactive are those of the source. The rule behind the calls is not given here.

What was measured:
Bacillus subtilis [1] = experiment: Antimicrobial activity against Bacillus subtilis assessed as growth inhibition at 91 ug/ml after 24 hrs by spectrophotometry; assay type: functional; details: read-out: GI
Outline: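 Primary screen of Bacillus subtilis growth in the presence of test compound at 91 µg/mL.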

Pseudomonas fluorescens [2] = experiment: Antimicrobial activity against Pseudomonas fluorescens assessed as growth inhibition at 91 ug/ml after 24 hrs by spectrophotometry; assay type: functional; details: read-out: GI
Bacillus subtilis [3] = experiment: Antimicrobial activity against Bacillus subtilis assessed as growth inhibition after 24 hrs by spectrophotometry; assay type: functional, organism-based
Pseudomonas fluorescens [4] = experiment: Antimicrobial activity against Pseudomonas fluorescens assessed as growth inhibition after 24 hrs by spectrophotometry; assay type: functional, organism-based
KB [5] = experiment: Cytotoxicity against human KB cells assessed as growth inhibition after 24 hrs by crystal violet staining method; assay type: functional, cell-based
KB [6] = experiment: Cytotoxicity against human KB cells assessed as growth inhibition at 50 ug/ml after 24 hrs by crystal violet staining method; assay type: functional; details: read-out: GI
Pseudomonas fluorescens [7] = experiment: Antimicrobial activity against Pseudomonas fluorescens assessed as growth inhibition at 75 ug/ml after 24 hrs by spectrophotometry; assay type: functional; details: read-out: GI
Bacillus subtilis [8] = experiment: Antimicrobial activity against Bacillus subtilis assessed as growth inhibition at 75 ug/ml after 24 hrs by spectrophotometry; assay type: functional; details: read-out: GI
KB [9] = experiment: Cytotoxicity against human KB cells assessed as growth inhibition at 12.5 ug/ml after 24 hrs by crystal violet staining method; assay type: functional; details: read-out: GI
L1210 (Mus musculus) [10] = experiment: Potentiation of mitomycin C-induced antitumor activity against mouse L1210 cells allografted in BDF1 mouse administered ip on days 2 to 6 post challenge relative to control
L1210 (Mus musculus) [11] = experiment: Potentiation of actinomycin D-induced antitumor activity against mouse L1210 cells allografted in BDF1 mouse administered ip on days 2 to 6 post challenge relative to control

Compound	inhibition of growth at 91 µg/mL (Bacillus subtilis [1]) [%]	inhibition of growth at 91 µg/mL (Pseudomonas fluorescens [2]) [%]	also measured
c1n[nH]c2c1CSCC2	0	0	–
O=S1(=O)Cc2cn[nH]c2-c2ccccc21	0	–	–
O=S1(=O)Cc2cnoc2-c2ccccc21	0	–	–
O=C1NN=C2CCSCC12 (centres undefined)	0	0	–
c1ccc(-n2ncc3c2-c2ccccc2SC3)cc1	–	–	growth inhibition (GI) (Bacillus subtilis [3]): inactive; growth inhibition (GI) (Pseudomonas fluorescens [4]): inactive; growth inhibition (GI) (KB [5]): inactive
O=C1CCS(=O)(=O)c2ccccc21	100	0	inhibition of growth at 50 µg/mL (KB [6]): 17%
O=S1(=O)Cc2c[n+]([O-])n(-c3ccccc3)c2-c2ccccc21	0	0	–
O=c1[nH]n(-c2ccccc2)c2c1CSCC2	0	0	–
c1ccc2c(c1)SCc1cn[nH]c1-2	–	–	inhibition of growth at 75 µg/mL (Pseudomonas fluorescens [7]): 0%; inhibition of growth at 75 µg/mL (Bacillus subtilis [8]): 100%; inhibition of growth at 12.5 µg/mL (KB [9]): 28%; T/C (L1210 (Mus musculus) [10]): 10%; Activity (L1210 (Mus musculus) [11]): inactive
c1ccc2c(c1)SCc1cnoc1-2	100	0	inhibition of growth at 50 µg/mL (KB [6]): 100%
